We go through 77 compounds from PubChem BioAssay AID493213 (Broad Institute, 2011).

By AC50 is commonly meant the concentration giving half of the maximal activity seen.

Several values for one entry are separate records, joined by “and”; a condition that tells them apart may be missing. Equal entries are not always repeated. Activity calls are given as the source filed them.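 The calls were made as follows: active = dose response lowering luminescence by over half the proteasome blocker control effect, potency within ten times top dose; inactive = change in the opposite direction, plus the rest.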

System in one experiment: not listed separately
In words: cellular proteasome inhibitors – cell-based, luminescence, U2OS, dry powder, set 3, counter-screen for HIF activator project, dose response (AID 493213). The note with it: U2OS proteasome chymotrypsin-like activity, Proteasome-Glo luminescence; at 38 µM (top of the series). The method, boiled down: (§1)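 System: U2OS cells; compound: 8-point 3-fold series; repeats: duplicates; schedule: 24 h plating, 4 h compound, 2 h reagent; measured by: Proteasome-Glo luminescence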
Background: Counterscreens check selectivity or assay interference.
For the compound `Cc1cccc(Nc2nc(-c3ccccn3)nnc2-c2ccccc2)n1`, the activity change, negative = inhibition is -11.6% (inactive). `c1ccc(-c2nnc(-c3ccccn3)nc2NCc2cccnc2)cc1`: the activity change, negative = inhibition is 14.6% (inactive). `CC(C)(C)CCNc1nc(-c2ccccn2)nnc1-c1ccccc1`: the activity change, negative = inhibition is 145% (inactive) and 67.4% (inactive). On the same count and under the same terms, the same measure for `COc1cccc(CNc2nc(-c3ccccn3)nnc2-c2ccccc2)c1`: 36.9% (inactive); for `c1ccc(-c2cccc(CNc3nc(-c4ccccn4)nnc3-c3ccccc3)c2)cc1`: 26.9% (inactive); for `Oc1ccc(CNC2CCc3ccccc32)c2cccnc12` (configuration not stated): 81.7% (inactive). The same measure, in the same setting: the same measure for `C[C@H](Nc1nc(-c2ccccn2)nnc1-c1ccccc1)C1CCCCC1`: 72.6% (inactive); for `OCC1CCN(c2nc(-c3ccccn3)nnc2-c2ccccc2)CC1`: 6.32% (inactive). As to `O=C(NCCCn1ccnc1)c1cc(-c2ccccc2)on1`, the activity change, negative = inhibition was 9.43% (inactive).

`C[C@@H](Nc1nc(-c2ccccn2)nnc1-c1ccccc1)c1ccccc1`: the activity change, negative = inhibition was 79.4% (inactive). Regarding `C=CCNc1nc(-c2ccccn2)nnc1-c1ccccc1`, the activity change, negative = inhibition is 4.88% (inactive). The same measure, in the same setting: in the case of `c1ccc(-c2nnc(-c3ccccn3)nc2NCc2ccccn2)cc1` it was 1.56% (inactive).

As for `O=C(c1cc(-c2ccccc2)on1)N1CCC(N2CCOCC2)CC1`, the activity change, negative = inhibition is -8.89% (inactive). For the compound `COc1ccc(CNc2nc(-c3ccccn3)nnc2-c2ccccc2)cc1`, the activity change, negative = inhibition was 53.2% (inactive).

Regarding `OCCCNc1nc(-c2ccccn2)nnc1-c1ccccc1`, the activity change, negative = inhibition is -5.89% (inactive). Still for that read-out and setting: the same measure for `O=C(NCCN1CCCCC1)c1cc(-c2ccccc2)on1`: -24.8% (inactive). On the same count and under the same terms, the same measure for `Cc1cccc(CNc2nc(-c3ccccn3)nnc2-c2ccccc2)c1`: 45.1% (inactive); for `c1ccc(-c2ccc(CNc3nc(-c4ccccn4)nnc3-c3ccccc3)cc2)cc1`: 22% (inactive); for `OCC1CCN(Cc2ccc(O)c3ncccc23)CC1`: 51.9% (inactive). `Cc1ccc(NC(=O)c2cc(-c3ccccc3)on2)cn1`: the activity change, negative = inhibition is 14.5% (inactive). Consider `c1ccc(-c2nnc(-c3ccccn3)nc2Nc2nc3ccccc3s2)cc1`, for which the activity change, negative = inhibition was 28.5% (inactive). In the case of `O=C(Nc1ncc(-c2ccccc2)o1)c1cc(-c2ccccc2)on1`, the activity change, negative = inhibition was -53.8% (inactive). As for `O=C(NCCN1CCOCC1)c1cc(-c2ccccc2)on1`, the activity change, negative = inhibition was -26.6% (inactive). For the compound `COc1ccccc1N1CCN(Cc2ccc(O)c3ncccc23)CC1`, the activity change, negative = inhibition is 27.2% (inactive). Same read-out and setting: the same measure for `c1ccc(CCNc2nc(-c3ccccn3)nnc2-c2ccccc2)cc1`: 43.3% (inactive); for `Cc1ccc(Nc2nc(-c3ccccn3)nnc2-c2ccccc2)cn1`: -25% (inactive); for `Cn1c(-c2ccccc2)cnc1Nc1nc(-c2ccccn2)nnc1-c1ccccc1`: 6.25% (inactive). The same measure, in the same setting: in the case of `C[C@@H](Nc1nc(-c2ccccn2)nnc1-c1ccccc1)C1CCCCC1` it was 133% (inactive); in that of `c1ccc(CNc2nc(-c3ccccn3)nnc2-c2ccccc2)cc1`, 25.8% (inactive); in that of `Clc1cccc(CNc2nc(-c3ccccn3)nnc2-c2ccccc2)c1`, 46.4% (inactive).

As to `c1ccc(-c2nnc(-c3ccccn3)nc2N2CCC(c3ccccc3)C2)cc1` (configuration not stated), the activity change, negative = inhibition is -6.19% (inactive). Consider `Cc1ccccc1CNc1nc(-c2ccccn2)nnc1-c1ccccc1`, for which the activity change, negative = inhibition is 29.7% (inactive). The same measure, in the same setting: in the case of `O=C(Nc1nnc(-c2ccccc2)s1)c1cc(-c2ccccc2)on1` it was -5.17% (inactive). With `O=C(c1cc(-c2ccccc2)on1)N1CCC(CO)CC1`, the activity change, negative = inhibition was -22.3% (inactive). On the same count and under the same terms, the same measure for `c1ccc(-c2csc(Nc3nc(-c4ccccn4)nnc3-c3ccccc3)n2)cc1`: -8.99% (inactive). On to `c1ccc(-c2nnc(-c3ccccn3)nc2NCCCN2CCOCC2)cc1`, for which the activity change, negative = inhibition was 6.94% (inactive).

Take `CC(C)(C)c1ccc(CNc2nc(-c3ccccn3)nnc2-c2ccccc2)cc1`: the activity change, negative = inhibition was 37.7% (inactive). Still for that read-out and setting: in the case of `c1ccc(-c2nnc(Nc3nc(-c4ccccn4)nnc3-c3ccccc3)s2)cc1` it was -5.61% (inactive); in that of `Cn1c(-c2ccccc2)cnc1NC(=O)c1cc(-c2ccccc2)on1`, -10.3% (inactive); in that of `c1ccc(-c2nnc(-c3ccccn3)nc2NCC2CC2)cc1`, -6.55% (inactive).

`O=C(NCC1CCCCC1)c1cc(-c2ccccc2)on1`: the activity change, negative = inhibition is -23.5% (inactive). Still for that read-out and setting: the same measure for `CC1CN(Cc2ccc(O)c3ncccc23)CC(C)O1` (configuration not stated): 12% (inactive); for `Cc1ccccc1CNC(=O)c1cc(-c2ccccc2)on1`: -46.6% (inactive); for `c1ccc(-c2nnc(-c3ccccn3)nc2N2CCC(C3CCCCC3)C2)cc1` (configuration not stated): 51.6% (inactive). Same read-out and setting: the same measure for `c1ccc(-c2nnc(-c3ccccn3)nc2N2CCN(c3ccncc3)CC2)cc1`: 10.3% (inactive); for `c1ccc(-c2nnc(-c3ccccn3)nc2NCC2CCOCC2)cc1`: 6.73% (inactive); for `Oc1ccc(CN2CCC3CCCCC3C2)c2cccnc12` (configuration not stated): 26.7% (inactive). As to `O=C(NCc1ccccc1)c1cc(-c2ccccc2)on1`, the activity change, negative = inhibition is -23.1% (inactive).

As for `CN1CCN(C(=O)c2cc(-c3ccccc3)on2)CC1`, the activity change, negative = inhibition is -34.5% (inactive).

For the compound `CC(C)(C)OC(=O)N1CCN(Cc2ccc(O)c3ncccc23)CC1`, the activity change, negative = inhibition was 3.79% (inactive). `CN1CCN(c2nc(-c3ccccn3)nnc2-c2ccccc2)CC1`: the activity change, negative = inhibition is 20.7% (inactive).

Turning to `Oc1ccc(CNC2Cc3ccccc3C2)c2cccnc12`, the activity change, negative = inhibition was 26.4% (inactive). With `N#CC1(c2ccccc2)CCN(Cc2ccc(O)c3ncccc23)CC1`, the activity change, negative = inhibition is 48.4% (inactive). The same measure, in the same setting: in the case of `c1ccc(-c2nnc(-c3ccccn3)nc2N2CCC(N3CCOCC3)CC2)cc1` it was 16.5% (inactive); in that of `c1ccc(-c2nnc(-c3ccccn3)nc2Nc2cnc3ccccc3n2)cc1`, -2.5% (inactive); in that of `O=C(NCCCN1CCOCC1)c1cc(-c2ccccc2)on1`, -24.4% (inactive). On the same count and under the same terms, in the case of `O=C(Nc1cnc2ccccc2c1)c1cc(-c2ccccc2)on1` it was -16.4% (inactive). With `CN(C)c1nc(-c2ccccn2)nnc1-c1ccccc1`, the activity change, negative = inhibition is 10.9% (inactive). In the case of `Cn1c(NC(=O)c2cc(-c3ccccc3)on2)nc2ccccc21`, the activity change, negative = inhibition was -1.13% (inactive). Still for that read-out and setting: the same measure for `c1ccc(-c2nnc(-c3ccccn3)nc2NCCc2ccccn2)cc1`: 16.8% (inactive). On the same count and under the same terms, the same measure for `c1ccc(-c2nnc(-c3ccccn3)nc2NCC2CCCCC2)cc1`: 49.9% (inactive); for `Cc1ccc(CNc2nc(-c3ccccn3)nnc2-c2ccccc2)cc1C`: 76.7% (inactive); for `CC(Nc1nc(-c2ccccn2)nnc1-c1ccccc1)c1ccccc1` (configuration not stated): 22.8% (inactive). The same measure, in the same setting: the same measure for `Oc1ccc(CN2CCC(Cc3ccccc3)CC2)c2cccnc12`: 30.7% (inactive).

`Oc1ccc(CN2CCc3ccccc3C2)c2cccnc12`: the activity change, negative = inhibition was 65.3% (inactive) and 46.7% (inactive). On the same count and under the same terms, in the case of `Cc1ccc(CNc2nc(-c3ccccn3)nnc2-c2ccccc2)cc1` it was 14.3% (inactive).

In another experiment the test system is U2OS proteasome chymotrypsin-like activity, Proteasome-Glo luminescence. Described as above.
Conditions: not given
The method, boiled down: as §1
Turning to `O=C(Nc1ccc2ccccc2n1)c1cc(-c2ccccc2)on1`, the AC50 was 29.1 µM. With `O=C(c1cc(-c2ccccc2)on1)N1CCN(c2ccncc2)CC1`, the AC50 was 2.52 µM. Still for that read-out and setting: the same measure for `O=C(NCC1CC1)c1cc(-c2ccccc2)on1`: 33.7 µM; for `Cc1cccc(CNC(=O)c2cc(-c3ccccc3)on2)c1`: 39.4 µM; for `O=C(Nc1ncc2ccccc2n1)c1cc(-c2ccccc2)on1`: 28.1 µM. As for `CN(C)CCNC(=O)c1cc(-c2ccccc2)on1`, the AC50 was 33.4 µM. `c1ccc(-c2cnc(Nc3nc(-c4ccccn4)nnc3-c3ccccc3)s2)cc1`: the AC50 was 2.42 µM.

As to `O=C(NCCCO)c1cc(-c2ccccc2)on1`, the AC50 is 3.88 µM. On the same count and under the same terms, the same measure for `CC(C)(C)CCNC(=O)c1cc(-c2ccccc2)on1`: 36.5 µM; for `CCCCNC(=O)c1cc(-c2ccccc2)on1`: 21.5 µM; for `Cc1cccc(NC(=O)c2cc(-c3ccccc3)on2)n1`: 17.3 µM.
